Results as given in ChEMBL document CHEMBL4138225, “Development of novel anti-filarial agents using carbamo(dithioperoxo)thioate derivatives” (Eur J Med Chem, 2018).
≈ marks a conversion by molar mass, not a printed value. Calls of active or inactive are those of the source. No cut-off for these calls is given here.

How the values were obtained:
Setaria cervi [1] = assay: Antifilarial activity against Setaria cervi microfilariae after 24 hrs by MTT assay; assay type: functional
Procedure, shortened: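 Bovine S. cervi microfilariae incubated with compounds (DMSO-dissolved) in RPMI-1640 + 10% FBS, 5% CO2, 24 h. Worms washed in PBS; ~1×10^3 suspended in 0.3 ml MTT 0.25 mg/ml, 37 °C 2 h in dark. Formazan dissolved in DMSO, absorbance at 595 nm. Percent inhibition computed; LC50 fitted; ≥4 repeats, mean ± SE.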

Setaria cervi [2] = assay: Antifilarial activity against Setaria cervi microfilariae assessed as reduction in worm movement measured every 6 hrs up to 24 hrs by microscopy; assay type: functional, organism-based
Procedure, shortened: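 About 1×10^5 S. cervi mf per well in RPMI-1640 with 10% FBS at 5% CO2, given a dose series. Motility checked by microscope every 6 h up to 24 h and scored 4 (highly motile) down to 0 (dead). IC50 and MIC calculated from scores; three experiments in triplicate, mean ± SE.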

Setaria cervi [3] = assay: Antifilarial activity against Setaria cervi adult after 24 hrs by MTT assay; assay type: functional, organism-based
Procedure, shortened: (§1)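 S. cervi mf or adults cultured in RPMI-1640 with 10% FBS, 5% CO2, 24 h with compounds dissolved in DMSO. Worms washed in PBS, ~1×10^3 put in 0.25 mg/ml MTT for 2 h at 37 °C in the dark. Formazan dissolved in DMSO, A595. Percent inhibition computed, LC50 fitted; at least four repeats, mean ± SE.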

Setaria cervi [4] = assay: Antifilarial activity against Setaria cervi oocytes after 24 hrs by MTT assay; assay type: functional, organism-based
Setaria cervi [5] = assay: Antifilarial activity against Setaria cervi microfilariae after 3 hrs by trypan blue exclusion assay; assay type: functional, organism-based
Procedure, shortened: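 After treatment, the culture was mixed and 100 μL holding parasites moved into fresh medium and put back in the CO2 incubator. Viability read by trypan blue staining, dead worms blue. Viability % = live / total microfilariae.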

Setaria cervi [6] = assay: Antifilarial activity against Setaria cervi adult after 3 hrs by trypan blue exclusion assay; assay type: functional, organism-based
WI-38 = assay: Cytotoxicity against human WI38 cells after 24 hrs by MTT assay; assay type: cell-based; details: WI-38, 24 h
Procedure, shortened: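 WI-38 normal human lung fibroblasts, 2.0×10^4 per well, grown 24 h, then treated 24 h at 0–50 µg/mL. MTT 0.5 mg/mL added in phenol red-free RPMI with 5% FBS, 4 h at 37 °C, 5% CO2. Formazan dissolved in DMSO, A570.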

[7] = Selectivity ratio of IC50 for human WI38 cells to IC50 for Setaria cervi microfilariae; assay type: toxicity; details: read-out: Ratio IC50
Setaria cervi [8] = assay: Induction of reactive oxygen species generation in Setaria cervi adult form at 1 to 10 uM by NBT assay; assay type: functional, organism-based
Procedure, shortened: (§2)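 Treated mf or adults pelleted at 7500 rpm, washed in PBS (50 mM, pH 7.0), then incubated in 2% NBT for 2 h at 37 °C. Washed in PBS and methanol, formazan dissolved in 2M KOH/DMSO for 10–15 min at room temperature, absorbance read at 620 nm.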

Setaria cervi [9] = assay: Induction of reactive oxygen species generation in Setaria cervi microfilariae at 1 to 10 uM by NBT assay; assay type: functional, organism-based; procedure, shortened: as §2
Setaria cervi [10] = assay: Induction of chromatin condensation in Setaria cervi microfilariae at 5 ug/ml after 3 hrs by Hoechst 33342 staining-based […] microscopic analysis; assay type: functional, organism-based
Procedure, shortened: (§3)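 Treated mf washed in PBS (pH 7.2), fixed in paraformaldehyde and stained 5 min with 1 mg/mL Hoechst 33342. Mounted on poly-L-lysine slides and imaged by fluorescence microscopy at […].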

Setaria cervi [11] = assay: Induction of apoptosis in Setaria cervi microfilariae at 1 to 5 ug/ml by acridine orange/ethidium bromide staining-based fluorescence microscopic analysis; assay type: functional, organism-based
Procedure, shortened: (§4)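 Treated mf or oocytes stained with AO and EtBr mixed 1:1 (from […] stocks in 0.1 M PBS). Viewed under fluorescence microscope on glass slides; orange EtBr signal marks lost membrane integrity.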

Setaria cervi [12] = assay: Induction of apoptosis in Setaria cervi oocytes at 1 to 5 ug/ml by acridine orange/ethidium bromide staining-based fluorescence microscopic analysis; assay type: functional, organism-based; procedure, shortened: as §4
Setaria cervi [13] = assay: Induction of apoptosis in Setaria cervi microfilaria assessed as viable cells at 50 ug/ml after 6 hrs by Annexin V-FITC/propidium iodide staining-based flow cytometric analysis (reference value: 97.66%); assay type: functional
Setaria cervi [14] = assay: Induction of apoptosis in Setaria cervi microfilaria assessed as early apoptotic cells at 50 ug/ml after 6 hrs by Annexin V-FITC/propidium iodide staining-based flow cytometric analysis (reference value: 2.11%); assay type: functional
Setaria cervi [15] = assay: Induction of apoptosis in Setaria cervi microfilaria assessed as late apoptotic cells at 50 ug/ml after 6 hrs by Annexin V-FITC/propidium iodide staining-based flow cytometric analysis (reference value: 0.21%); assay type: functional
Setaria cervi [16] = assay: Induction of apoptosis in Setaria cervi microfilaria assessed as necrotic cells at 50 ug/ml after 6 hrs by Annexin V-FITC/propidium iodide staining-based flow cytometric analysis (reference value: 0.02%); assay type: functional
Setaria cervi [17] = assay: Induction of apoptosis in Setaria cervi oocytes assessed as viable cells at 50 ug/ml after 6 hrs by Annexin V-FITC/propidium iodide staining-based flow cytometric analysis (reference value: 90.03%); assay type: functional
Setaria cervi [18] = assay: Induction of apoptosis in Setaria cervi oocytes assessed as early apoptotic cells at 50 ug/ml after 6 hrs by Annexin V-FITC/propidium iodide staining-based flow cytometric analysis (reference value: 8.19%); assay type: functional
Setaria cervi [19] = assay: Induction of apoptosis in Setaria cervi oocytes assessed as late apoptotic cells at 50 ug/ml after 6 hrs by Annexin V-FITC/propidium iodide staining-based flow cytometric analysis (reference value: 0.64%); assay type: functional
Setaria cervi [20] = assay: Induction of apoptosis in Setaria cervi oocytes assessed as necrotic cells at 50 ug/ml after 6 hrs by Annexin V-FITC/propidium iodide staining-based flow cytometric analysis (reference value: 1.14%); assay type: functional
Setaria cervi [21] = assay: Induction of apoptosis in Setaria cervi oocytes at 1 to 10 ug/ml after 6 hrs by Annexin V-FITC/propidium iodide staining-based fluorescence microscopic analysis; assay type: functional, organism-based
Procedure, shortened: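 Oocytes taken from gravid S. cervi females, cultured in RPMI-1640 with FBS and treated at 1 and 10 μg/mL. Washed, suspended in PBS (50 mM, pH 7.2), spun at 7500 rpm for 5 min, stained with Annexin V-FITC/PI. Imaged by inverted fluorescence microscope.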

Setaria cervi [22] = assay: Induction of apoptosis in Setaria cervi adult form assessed as increase in EGL1 protein levels after 24 hrs by Western blot analysis; assay type: functional, organism-based
Procedure, shortened: (§5)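 Adult worms treated 24 h at 10, 50 and 100 μg/mL. Protein measured by Lowry; 100 μg run on 12.5% SDS-PAGE and blotted to PVDF. Blocked in 10% skim milk, anti-EGL-1, CED-3 or CED-9 overnight at 4 °C, then alkaline phosphatase secondary for 6 h. BCIP/NBT detection, GAPDH loading control, band densitometry.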

Setaria cervi [23] = assay: Induction of apoptosis in Setaria cervi adult form assessed as increase in CED3 protein levels after 24 hrs by Western blot analysis; assay type: functional, organism-based; procedure, shortened: as §5
Setaria cervi [24] = assay: Induction of apoptosis in Setaria cervi adult form assessed as decrease in CED9 protein levels after 24 hrs by Western blot analysis; assay type: functional, organism-based; procedure, shortened: as §5
Setaria cervi [25] = assay: Antifilarial activity against Setaria cervi microfilaria forms after 24 hrs by MTT assay; assay type: functional, organism-based; procedure, shortened: as §1
Setaria cervi [26] = assay: Antifilarial activity against Setaria cervi microfilariae after 3 hrs
Setaria cervi [27] = assay: Induction of chromatin condensation in Setaria cervi microfilariae by Hoechst 33342 staining-based […] microscopic analysis; assay type: functional, organism-based; procedure, shortened: as §3

With S=C(SSc1cccc2ccccc12)N1CCC(Cc2ccccc2)CC1 the LC50 (Setaria cervi [1]) was 243 µg/mL (≈ 593 µM), the IC50 (Setaria cervi [2]) was 60.7 µg/mL (≈ 148 µM) and the MIC (Setaria cervi [2]) was 20.2 µg/mL (≈ 49.4 µM).
Compound S=C(SSc1ccccn1)N1CCCCC1 has an LC50 (Setaria cervi [1]) of 97.3 µg/mL (≈ 360 µM), an IC50 (Setaria cervi [2]) of 24.3 µg/mL (≈ 89.9 µM) and an MIC (Setaria cervi [2]) of 8.69 µg/mL (≈ 32.1 µM).
For Cc1ccc(SSC(=S)N2CCCCC2)cc1, the Activity (Setaria cervi [1]) was “Dose-dependent effect”, the LC50 (Setaria cervi [1]) was 3.89 µg/mL (≈ 13.7 µM) and the Activity (Setaria cervi [3]) was “Dose-dependent effect”. For the same compound, the Activity (Setaria cervi [4]) was “Active”, the Activity (Setaria cervi [5]) was “Dose-dependent effect” and the Activity (Setaria cervi [6]) was “Dose-dependent effect”. For the same compound, the IC50 (WI-38) was 19.8 µg/mL (≈ 70 µM), the selectivity ratio [7] was 25 and the Activity (Setaria cervi [8]) was “Active”. The Activity (Setaria cervi [9]) was “Active”, the Activity (Setaria cervi [10]) was “Active” and the Activity (Setaria cervi [11]) was “Dose-dependent effect”. For the same compound, the Activity (Setaria cervi [12]) was “Dose-dependent effect”, the Activity (Setaria cervi [13]) was 68.55% and the Activity (Setaria cervi [14]) was 15.6%. For the same compound, the Activity (Setaria cervi [15]) was 15.82%, the Activity (Setaria cervi [16]) was 0.01% and the Activity (Setaria cervi [17]) was 70.84%. The Activity (Setaria cervi [18]) was 13.3%, the Activity (Setaria cervi [19]) was 11.3% and the Activity (Setaria cervi [20]) was 4.47%. For the same compound, the Activity (Setaria cervi [21]) was “Dose-dependent effect”, the Activity (Setaria cervi [22]) was “Dose-dependent effect” and the Activity (Setaria cervi [23]) was “Dose-dependent effect”. For the same compound, the Activity (Setaria cervi [24]) was “Dose-dependent effect”, the Activity (Setaria cervi [25]) was “Active” and the IC50 (Setaria cervi [2]) was 0.708 µg/mL (≈ 2.5 µM). It also gave an MIC (Setaria cervi [2]) of 0.358 µg/mL (≈ 1.26 µM) and an IC50 (Setaria cervi [26]) of 0.708 µg/mL (≈ 2.5 µM).
In the case of S=C(SSc1ncccn1)N1CCCCC1, the Activity (Setaria cervi [1]) was “Dose-dependent effect”, the LC50 (Setaria cervi [1]) was 5.1 µg/mL (≈ 18.8 µM) and the Activity (Setaria cervi [3]) was “Dose-dependent effect”. For the same compound, the Activity (Setaria cervi [4]) was “Active”, the Activity (Setaria cervi [5]) was “Dose-dependent effect” and the Activity (Setaria cervi [6]) was “Dose-dependent effect”. The IC50 (WI-38) was 10.6 µg/mL (≈ 39.1 µM), the selectivity ratio [7] was 5 and the Activity (Setaria cervi [9]) was “Active”. The Activity (Setaria cervi [27]) was “Active”, the Activity (Setaria cervi [25]) was “Active” and the IC50 (Setaria cervi [2]) was 4.75 µg/mL (≈ 17.5 µM). It also gave an MIC (Setaria cervi [2]) of 2.39 µg/mL (≈ 8.81 µM) and an IC50 (Setaria cervi [26]) of 4.75 µg/mL (≈ 17.5 µM).
In the case of Cc1ccc(SSC(=S)N2CCOCC2)cc1, the LC50 (Setaria cervi [1]) was 79.6 µg/mL (≈ 279 µM), the IC50 (Setaria cervi [2]) was 19.9 µg/mL (≈ 69.7 µM) and the MIC (Setaria cervi [2]) was 6.63 µg/mL (≈ 23.2 µM).
With COc1ccc(SSC(=S)N2CCOCC2)cc1 the LC50 (Setaria cervi [1]) was 80.3 µg/mL (≈ 266 µM), the IC50 (Setaria cervi [2]) was 20.1 µg/mL (≈ 66.6 µM) and the MIC (Setaria cervi [2]) was 6.69 µg/mL (≈ 22.2 µM).
COc1ccc(SSC(=S)N2CCC(Cc3ccccc3)CC2)cc1 gave an LC50 (Setaria cervi [1]) of 248 µg/mL (≈ 638 µM), an IC50 (Setaria cervi [2]) of 62.1 µg/mL (≈ 159 µM) and an MIC (Setaria cervi [2]) of 20.7 µg/mL (≈ 53.1 µM).
With Cc1ccc(SSC(=S)N2CCC(Cc3ccccc3)CC2)cc1 the LC50 (Setaria cervi [1]) was 22.5 µg/mL (≈ 60.3 µM), the IC50 (Setaria cervi [2]) was 19.6 µg/mL (≈ 52.6 µM) and the MIC (Setaria cervi [2]) was 1.22 µg/mL (≈ 3.27 µM).
S=C(SSc1ccccn1)N1CCC(Cc2ccccc2)CC1 showed an LC50 (Setaria cervi [1]) of 237 µg/mL (≈ 656 µM), an IC50 (Setaria cervi [2]) of 59.1 µg/mL (≈ 164 µM) and an MIC (Setaria cervi [2]) of 19.7 µg/mL (≈ 54.7 µM).
Compound S=C(SSc1cccc2ccccc12)N1CCc2ccccc2C1 has an LC50 (Setaria cervi [1]) of 131 µg/mL (≈ 356 µM), an IC50 (Setaria cervi [2]) of 32.7 µg/mL (≈ 89 µM) and an MIC (Setaria cervi [2]) of 10.9 µg/mL (≈ 29.7 µM).
For COc1ccc(SSC(=S)N2CCc3ccccc3C2)cc1, the LC50 (Setaria cervi [1]) was 126 µg/mL (≈ 361 µM), the IC50 (Setaria cervi [2]) was 31.4 µg/mL (≈ 90.4 µM) and the MIC (Setaria cervi [2]) was 10.5 µg/mL (≈ 30.1 µM).
For S=C(SSc1ncccn1)N1CCc2ccccc2C1, the LC50 (Setaria cervi [1]) was 124 µg/mL (≈ 389 µM), the IC50 (Setaria cervi [2]) was 31.1 µg/mL (≈ 97.3 µM) and the MIC (Setaria cervi [2]) was 10.4 µg/mL (≈ 32.4 µM).
